Published values pooled from the literature.
Each line is one published result; the experiments were not run side by side.
Target: MAP/microtubule affinity-regulating kinase 4 (MARK4, Homo sapiens, UniProt Q96L34)
Effect on: enzyme activity
Action: inhibitor
Residues used in one study (Q96L34 1-752): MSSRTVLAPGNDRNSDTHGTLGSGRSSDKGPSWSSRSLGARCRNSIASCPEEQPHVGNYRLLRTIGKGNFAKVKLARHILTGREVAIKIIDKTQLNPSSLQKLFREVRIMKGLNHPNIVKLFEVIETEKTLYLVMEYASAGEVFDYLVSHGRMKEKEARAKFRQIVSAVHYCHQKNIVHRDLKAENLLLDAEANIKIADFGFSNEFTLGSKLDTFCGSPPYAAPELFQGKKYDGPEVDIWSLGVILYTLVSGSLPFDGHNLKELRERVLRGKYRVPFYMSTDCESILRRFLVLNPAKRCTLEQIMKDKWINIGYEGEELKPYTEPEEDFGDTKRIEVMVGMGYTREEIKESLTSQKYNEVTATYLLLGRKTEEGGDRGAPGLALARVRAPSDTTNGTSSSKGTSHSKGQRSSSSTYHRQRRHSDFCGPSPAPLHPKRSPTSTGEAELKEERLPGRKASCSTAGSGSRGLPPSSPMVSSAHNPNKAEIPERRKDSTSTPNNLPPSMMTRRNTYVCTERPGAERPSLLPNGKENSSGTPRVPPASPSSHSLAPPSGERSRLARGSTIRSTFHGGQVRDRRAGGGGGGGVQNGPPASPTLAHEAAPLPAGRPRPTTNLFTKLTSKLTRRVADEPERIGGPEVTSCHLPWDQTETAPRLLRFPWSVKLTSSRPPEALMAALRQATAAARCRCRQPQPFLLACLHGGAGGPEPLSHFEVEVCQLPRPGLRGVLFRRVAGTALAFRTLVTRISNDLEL

Cc1sc(C(=O)NC2COC2)cc1-n1cc(NC(=O)Nc2c(F)cccc2Cl)cn1 — remaining activity (10 µM): 108%
Cn1c(=O)n(-c2ccc(C(C)(C)C#N)cc2)c2c3cc(-c4cnc5ccccc5c4)ccc3ncc21 — remaining activity (10 µM): 81%
Brc1cnc(Nc2cccc(CN3CCOCC3)c2)nc1NCCc1c[nH]cn1 — remaining activity (radiometric; 1 µM): 3%
FC(F)c1nc2ccccc2n1-c1nc(N2CCOCC2)nc(N2CCOCC2)n1 — remaining activity (10 µM): 89%
Cc1nn(CC(F)(F)F)cc1Nc1ncc(C2CC2)c(NCCc2c[nH]cn2)n1 — remaining activity (radiometric; 1 µM): 88%
CC(C)(C)c1nc(-c2cccc(NS(=O)(=O)c3c(F)cccc3F)c2F)c(-c2ccnc(N)n2)s1 — remaining activity (radiometric; 1 µM): 84%
Cc1nn(CC(F)(F)F)cc1Nc1nccc(NCc2ccc(S(N)(=O)=O)cc2)n1 — remaining activity (radiometric; 1 µM): 101%
Cc1ccc(Nc2nccc(N(C)c3ccc4c(C)n(C)nc4c3)n2)cc1S(N)(=O)=O — remaining activity (0.5 µM): 98%
COc1cc(Cl)c(C(=O)N[C@@H](CN[C@H]2CC[C@@H](N)CC2)Cc2ccc(C#N)cc2)cc1-c1ccc(CN[C@H](C)c2ccc(C)cc2)o1 — remaining activity (1 µM): 91%
Cc1ccc(C(=O)Nc2ccc(CN3CCN(C)CC3)c(C(F)(F)F)c2)cc1C#Cc1cnc2cccnn12 — remaining activity (23.5 nM): 94%
NS(=O)(=O)c1ccc(CNc2ccnc(Nc3cccc(NC(=O)N4CCCC4)c3)n2)cc1 — remaining activity (radiometric; 1 µM): 99%
CC(C)(O)[C@H]1CC[C@H](Nc2ccc3ncc(-c4cccc(C(F)(F)F)c4)n3n2)CC1 — remaining activity (1 µM): 97.8%
Cc1nn(CC(F)(F)F)cc1Nc1nccc(NCCCNC(=O)C2CCC2)n1 — remaining activity (radiometric; 1 µM): 113%
CC(C)(C)c1nc2c(s1)c1nc(N)ncc1c1ccc(NS(=O)(=O)c3c(F)cccc3F)c(F)c12 — remaining activity (radiometric; 1 µM): 88%
O=C(Nc1cnn(-c2csc(C(=O)NC3COC3)c2)c1)Nc1c(F)cccc1Cl — remaining activity (5 µM): 97.9%
COc1cc(Nc2cnc(C#N)c(O[C@H](C)CN(C)C)n2)ncc1-c1cnn(C)c1 — remaining activity (radiometric; 1 µM): 105%
